Results on 14 molecules are retold here after ChEMBL document CHEMBL1275290, “4-Aminoquinoline derived antimalarials: synthesis, antiplasmodial activity and heme polymerization inhibition studies” (Eur J Med Chem, 2010).

Assay [1] can be described thus: Inhibition of beta-hematin polymerization by UV spectrophotometry based BHIA assay relative to untreated hemin control. It counts as functional. In short, it runs like this:
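IC50 expressed as millimolar equivalents of compound relative to hemin needed to block beta-hematin formation by 50%. Triplicate readings converted to percent inhibition versus drug-free hemozoin control; IC50 from sigmoidal dose-response non-linear regression. Means ± SD from at least three experiments in duplicate.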

The nature of assay [2]: Binding affinity to hematin measured as association constant for 1:1 (hematin-compound) complex formation at pH 7.5. In short, it runs like this: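 Spectrophotometric titration of hematin with compound in 40% aqueous DMSO, 20 mM HEPES, pH 7.5, 25 °C; hematin held in monomeric state. Association constant for 1:1 compound:hematin complex; means ± SD from at least three experiments in duplicate.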

The test system of assay [3] is Plasmodium falciparum. Briefly: Antimalarial activity against chloroquine-resistant Plasmodium falciparum Dd2 after 72 hrs by SYBR Green I fluorescence based method. To be noted: Dd2, 72 h. The format is functional, organism-based. The method in brief:
(§1)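 Asynchronous continuous P. falciparum cultures diluted with uninfected erythrocytes in RPMI-1640 + 0.5% Albumax II to 0.2% parasitemia, 2% hematocrit. Compounds from 10 mM DMSO stock diluted in medium (0.1 nM–100 range). 72 h incubation under standard culture conditions; SYBR Green I fluorescence read (ex 497/em 520 nm). Triplicate experiments; IC50 from variable-slope sigmoidal dose–response fits.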

Assay [4] concerns Plasmodium falciparum. Briefly: Resistance index, ratio of IC50 for chloroquine-resistant Plasmodium falciparum Dd2 to IC50 for chloroquine-sensitive Plasmodium falciparum D6. The format is functional. The method in brief:
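Ratio of Dd2 IC50 to D6 IC50, each from the 72 h SYBR Green I growth assay (0.2% parasitemia, 2% hematocrit, RPMI-1640 + 0.5% Albumax II), triplicate, IC50 from variable-slope sigmoidal fits.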

Assay [5] deals with Plasmodium falciparum. Briefly: Antimalarial activity against chloroquine-sensitive Plasmodium falciparum D6 after 72 hrs by SYBR Green I fluorescence based method. It counts as functional, organism-based. To be noted: D6, 72 h. In short, it runs like this: as §1

In the case of `S=C(NCCCNc1ccnc2cc(Cl)ccc12)N1CCCCC1`, the IC50 was found to be 0.29 mMequiv in assay [1], 104 nM in the assay on Plasmodium falciparum [3] and 104 nM with Plasmodium falciparum [5]. Further, in assay [2], the log Ks was found to be 5.24. In addition, in the assay on Plasmodium falciparum [4], the “Ratio IC50” value was found to be 0.99.

As to `S=C(NCCCNc1ccnc2cc(Cl)ccc12)N1CCOCC1`, the IC50 in assay [1] was 0.34 mMequiv; with Plasmodium falciparum [3], 556 nM; with Plasmodium falciparum [5] it was 180 nM. The log Ks in assay [2] is 4.94. The “Ratio IC50” value in the assay with Plasmodium falciparum [4] is reported as 3.08.

Regarding `CN1CCN(C(=S)NCCCNc2ccnc3cc(Cl)ccc23)CC1`, the values for the IC50 (in assay [1]; in the assay on Plasmodium falciparum [3]; with Plasmodium falciparum [5]) were 0.35 mMequiv, 68.4 nM and 59.1 nM, respectively. Moreover, in assay [2], the log Ks turned out to be 4.98. Further, the “Ratio IC50” value in the assay on Plasmodium falciparum [4] was 1.16.

On to `S=C(NCCCNc1ccnc2cc(Cl)ccc12)N1CCN(c2ccccc2)CC1`, for which the IC50 in assay [1] is 0.17 mMequiv; in the assay with Plasmodium falciparum [3], 50.5 nM; in the assay with Plasmodium falciparum [5] it was 28.7 nM. Moreover, the log Ks in assay [2] stood at 5.37. In the assay with Plasmodium falciparum [4], the “Ratio IC50” value amounted to 1.76.

Consider `CC(C)N(C(=S)NCCCNc1ccnc2cc(Cl)ccc12)C(C)C`, for which the IC50 worked out at 0.33 mMequiv in assay [1], 202 nM with Plasmodium falciparum [3] and 161 nM in the assay on Plasmodium falciparum [5]. In assay [2], the log Ks was 4.95. Besides, the “Ratio IC50” value in the assay with Plasmodium falciparum [4] is 1.25.

Consider `CN(C)C(=S)NCCCNc1ccnc2cc(Cl)ccc12`, for which the values for the IC50 (in assay [1]; with Plasmodium falciparum [5]) were 0.55 mMequiv and 140 nM, respectively. In assay [2], this molecule showed a log Ks of 4.87.

With `S=C(NCCCNc1ccnc2cc(Cl)ccc12)NC1CC1`, the IC50 in assay [1] came out at 0.11 mMequiv; in the assay with Plasmodium falciparum [3], 14.1 nM; with Plasmodium falciparum [5] it was 23.9 nM. In addition, the log Ks in assay [2] is 5.67. In the assay on Plasmodium falciparum [4], the “Ratio IC50” value is reported as 0.59.

Regarding `S=C(NCCCNc1ccnc2cc(Cl)ccc12)Nc1ccc(Cl)cc1`, the IC50 in assay [1] worked out at 0.48 mMequiv; with Plasmodium falciparum [5] it was 234 nM. For the same molecule, the log Ks in assay [2] was 4.23.

For `CNC(=S)NCCCNc1ccnc2cc(Cl)ccc12`, the IC50 in assay [1] is 0.66 mMequiv; with Plasmodium falciparum [3], 213 nM; in the assay on Plasmodium falciparum [5], 177 nM. Moreover, in assay [2], the log Ks was 4.57. Moreover, the “Ratio IC50” value in the assay with Plasmodium falciparum [4] was determined as 1.2.

Turning to `S=C(NCCCNc1ccnc2cc(Cl)ccc12)N1CCNCC1`, the IC50 was 0.69 mMequiv in assay [1], 778 nM in the assay with Plasmodium falciparum [3] and 333 nM in the assay on Plasmodium falciparum [5]. In assay [2], this molecule came in with a log Ks of 4.46. Besides, the “Ratio IC50” value in the assay on Plasmodium falciparum [4] is on record as 2.33.

`CCN(CC)CCCC(C)Nc1ccnc2cc(Cl)ccc12` (configuration not stated) [CHLOROQUINE]: the IC50 in assay [1] worked out at 0.17 mMequiv.

`S=C(NCCCNc1ccnc2cc(Cl)ccc12)NCCCNc1ccnc2cc(Cl)ccc12`: the IC50 in assay [1] is 0.27 mMequiv; with Plasmodium falciparum [3] it was 280 nM; with Plasmodium falciparum [5], 128 nM. For the same molecule, the log Ks in assay [2] is 5.38. Further, the “Ratio IC50” value in the assay with Plasmodium falciparum [4] was found to be 2.18.

As for `CCN(CC)C(=S)NCCCNc1ccnc2cc(Cl)ccc12`, the figures for the IC50 (in assay [1]; in the assay on Plasmodium falciparum [3]; with Plasmodium falciparum [5]) were 0.15 mMequiv, 125 nM and 103 nM, respectively. In assay [2], the log Ks is 5.34. In addition, the “Ratio IC50” value in the assay with Plasmodium falciparum [4] came out at 1.21.

In the case of `S=C(NCCCNc1ccnc2cc(Cl)ccc12)N1CCCC1`, the IC50 in assay [1] stood at 0.35 mMequiv; in the assay on Plasmodium falciparum [3] it was 142 nM; with Plasmodium falciparum [5], 128 nM. Also, in assay [2], the log Ks is 4.98. Also, the “Ratio IC50” value with Plasmodium falciparum [4] is 1.11.
